The source made the active and inactive calls. The calls are words filed in the database; no cut-off is given here.
Assays:
Mus musculus [1] = test: Antiinflammatory activity in LANCL2-/- C57BL/6J mouse model of DSS-induced colitis at 8 mg/kg, po administered as single dose via gavage measured 7 days DSS challenge; assay type: functional, organism-based
Mus musculus [2] = test: Antiinflammatory activity in LANCL2-/- C57BL/6J mouse model of DSS-induced colitis assessed as reduction of MHCII+ CD11c+ […] at 8 mg/kg, po […] via gavage measured 7 days post DSS challenge by immunostaining based flow cytometric analysis; assay type: functional, organism-based
How it was run: (§1)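 DSS colitis in WT or LANCL2−/− mice; 8 mg/kg/d by daily gavage from day 0, analysed at day 7. Colonic cells (4−6 × 10^5) surface-stained 20 min with fluorochrome-conjugated antibodies, then fixed, permeabilized, Fc-blocked and stained intracellularly. Stored fixed at 4 °C in the dark. Flow cytometry with live-cell then single-cell gating.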

Mus musculus [3] = test: Antiinflammatory activity in C57BL/6J mouse model of DSS-induced colitis assessed as increase in IL-10 gene expression at 8 mg/kg, po administered as single dose via gavage measured 7 days post DSS challenge by qRT-PCR analysis; assay type: functional, organism-based
Mus musculus [4] = test: Antiinflammatory activity in LANCL2-/- C57BL/6J mouse model of DSS-induced colitis assessed as upregulation of IL-10 secretion at 8 mg/kg, po administered as single dose via gavage measured 7 days post DSS challenge by immunostaining based flow cytometric analysis; assay type: functional, organism-based
Mus musculus [5] = test: Antiinflammatory activity in C57BL/6J mouse model of DSS-induced colitis assessed as upregulation of colonic LANCL2 mRNA expression at 8 mg/kg, po administered as single dose via gavage measured 3 days post DSS challenge by qRT-PCR analysis
Mus musculus [6] = test: Antiinflammatory activity in C57BL/6J mouse model of DSS-induced colitis assessed as upregulation of IL-10 secretion at 8 mg/kg, po administered as […] via gavage measured 7 days post DSS challenge by immunostaining based flow cytometric analysis; assay type: functional, organism-based; how it was run: as §1
Mus musculus [7] = species on record: Mus musculus; test: Antiinflammatory activity in C57BL/6J mouse model of DSS-induced colitis assessed as decrease in TNF-alpha gene expression at […] measured 7 days post DSS challenge by qRT-PCR analysis; assay type: functional, organism-based
[8] = Apparent volume of distribution in rat at 80 mg/kg, po by LC-MS/MS analysis; assay type: ADME, organism-based; details: in vivo
How it was run: (§2)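 Healthy rats given a single 80 mg/kg oral dose; plasma sampled over 0.5−48 h for pharmacokinetic parameters.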

Mus musculus [9] = test: Antiinflammatory activity in LANCL2-/- C57BL/6J mouse model of DSS-induced colitis assessed as reduction of MCP1 positive cells at 8 mg/kg, po […] via gavage measured 7 days post DSS challenge by immunostaining based flow cytometric analysis; assay type: functional, organism-based; how it was run: as §1
[10] = Tmax in rat plasma at 80 mg/kg, po by LC-MS/MS analysis; assay type: ADME, organism-based; how it was run: as §2
[11] = Elimination rate constant in rat at 80 mg/kg, po; assay type: ADME, organism-based; details: in vivo; how it was run: as §2
Mus musculus [12] = test: Antiinflammatory activity in C57BL/6J mouse model of DSS-induced colitis assessed as reduction of MCP1 positive cells at 8 mg/kg, po administered as single dose via gavage measured 7 days post DSS challenge by immunostaining based flow cytometric analysis; assay type: functional, organism-based
Mus musculus [13] = test: Antiinflammatory activity in LANCL2-/- C57BL/6J mouse model of DSS-induced colitis assessed as reduction of TNF-alpha positive cells at 8 mg/kg, po administered as single dose via gavage measured 7 days post DSS challenge by immunostaining based flow cytometric analysis; assay type: functional, organism-based
Mus musculus [14] = test: Antiinflammatory activity in C57BL/6J mouse model of DSS-induced colitis assessed as reduction of MHCII+ CD11c+ […] at 8 mg/kg, po administered as single dose via gavage measured 7 days post DSS challenge by immunostaining based flow cytometric analysis; assay type: functional, organism-based
Splenocyte = test: Induction of intracellular cAMP production in LANCL2-/- C57BL/6J mouse splenocytes at 1.25 to 10 uM incubated for 20 hrs followed by redosing for 10 mins measured by EIA; assay type: functional, tissue-based; details: dose 1.25-10 µM, time 1210.0 min
How it was run: (§3)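 Splenocytes from male WT or LANCL2−/− C57BL/6J mice over 8 weeks, stimulated on plates precoated with anti-CD28 (1 μg/mL) and anti-CD3 (5 μg/mL). Compound in cRPMI at 0, 1.25, 2.5, 5, 10 μM, four replicates, plus unstimulated controls. After 20 h, a second 10 min treatment at the same concentrations. Cells washed, lysed in 0.1 M HCl, intracellular cAMP read by direct EIA.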

[15] = Cmax in rat plasma at 80 mg/kg, po measured at 1 hr by LC-MS/MS analysis; assay type: ADME, organism-based; design: route oral, dose 80 mg/kg, time 1 hrs; how it was run: as §2
[16] = Half-life in rat at 80 mg/kg, po by LC-MS/MS analysis; details: in vivo
[17] = Tmax in rat at 500 mg/kg, po by LC-MS/MS analysis; assay type: ADME, organism-based; details: in vivo
[18] = biological target: T1, LanC-like protein 2 (Mus musculus) (UniProt Q9JJK2); test: Activation of wild-type LANCL2 in C57BL/6J mouse splenocytes assessed as increase in intracellular cAMP production incubated for 20 hrs followed by compound redosing for 10 mins measured by EIA; assay type: cell-based; details: Splenocyte, filed as activator, dose 1.25-10 µM, time 1210.0 min; how it was run: as §3
T1 sequence (whole entry): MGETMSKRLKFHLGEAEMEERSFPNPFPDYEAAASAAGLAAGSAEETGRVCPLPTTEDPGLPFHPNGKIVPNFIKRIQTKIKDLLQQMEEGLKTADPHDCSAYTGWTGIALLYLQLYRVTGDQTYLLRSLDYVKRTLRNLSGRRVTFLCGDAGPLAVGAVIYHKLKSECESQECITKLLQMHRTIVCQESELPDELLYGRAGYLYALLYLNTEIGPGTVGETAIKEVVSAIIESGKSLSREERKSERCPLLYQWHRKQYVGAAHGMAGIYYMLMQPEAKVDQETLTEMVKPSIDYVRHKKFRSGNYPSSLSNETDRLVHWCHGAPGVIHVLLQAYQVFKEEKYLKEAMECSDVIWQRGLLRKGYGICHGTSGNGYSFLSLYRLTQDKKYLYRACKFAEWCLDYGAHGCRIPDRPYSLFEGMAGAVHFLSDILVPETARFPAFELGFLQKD

Mus musculus [19] = test: Antiinflammatory activity in C57BL/6J mouse model of DSS-induced colitis assessed as reduction of TNF-alpha positive cells at 8 mg/kg, po administered as single dose via gavage measured 7 days post DSS challenge by immunostaining based flow cytometric analysis; assay type: functional, organism-based
[20] = Drug concentration in rat colon at 80 mg/kg, po by LC-MS/MS analysis; assay type: ADME, organism-based; details: in vivo
Mus musculus [21] = test: Antiinflammatory activity in C57BL/6J mouse model of DSS-induced colitis assessed as upregulation of colonic LANCL2 mRNA expression at 8 mg/kg, po administered as single dose via gavage measured after 3 days by qRT-PCR analysis; assay type: functional, organism-based; details: time 3.0 day
How it was run: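 DSS colitis mice given 8 mg/kg/d orally versus vehicle; colon sampled on day 3 after treatment. Colonic LANCL2 mRNA measured by SYBR green real-time qPCR from 1 μg total RNA, quantified against amplicon standard curves.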

Mus musculus [22] = test: Antiinflammatory activity in LANCL2-/- C57BL/6J mouse model of DSS-induced colitis assessed as reduction in leukocyte infiltration of gut mucosa at 8 mg/kg, po administered […] via gavage measured 7 days post DSS challenge by H and E staining based histopathological analysis; assay type: functional, organism-based
How it was run: (§4)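 Colitis induced in C57BL/6J or LANCL2−/− mice with DSS in drinking water. Compound given at 8 mg/kg/d by daily orogastric gavage from day 0 of the DSS challenge. Assessed at day 7 by disease activity index and by histopathology of colon: formalin-fixed, paraffin 5 μm sections, H&E, scored for leukocytic infiltration, epithelial erosion, mucosal thickening.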

[23] = Cmax in rat at 500 mg/kg, po by LC-MS/MS analysis by LC-MS/MS analysis; assay type: ADME, organism-based; design: route oral, dose 500 mg/kg; details: in vivo
Mus musculus [24] = test: Antiinflammatory activity in C57BL/6J mouse model of DSS-induced colitis assessed as reduction in colonic lesion at 8 mg/kg, po administered as single dose via gavage measured 7 days post DSS challenge; assay type: functional, organism-based
Mus musculus [25] = test: Antiinflammatory activity in C57BL/6J mouse model of DSS-induced colitis assessed as improvement in disease activity at 8 mg/kg, po administered as […] via gavage measured 7 days post DSS challenge; assay type: functional, organism-based; how it was run: as §4

Question: What does the source list for `O=C(c1cccc(-c2nc3ccccc3[nH]2)n1)N1CCN(C(=O)c2cccc(-c3nc4ccccc4[nH]3)n2)CC1` [OMILANCOR]?
Answer: Activity (Mus musculus [1]): inactive; Activity (Mus musculus [2]): inactive; Activity (Mus musculus [3]): Active; Activity (Mus musculus [4]): inactive; Activity (Mus musculus [5]): Active; Activity (Mus musculus [6]): Active; Activity (Mus musculus [7]): Active; Vz [8]: 3.38 L/kg; Activity (Mus musculus [9]): inactive; Tmax [10]: 1 h; Kel [11]: 0.225 h⁻¹; Activity (Mus musculus [12]): Active; Activity (Mus musculus [13]): inactive; Activity (Mus musculus [14]): Active; Activity (Splenocyte): inactive; Cmax [15]: 0.028 µg/mL; half-life [16]: 3.1 h; Tmax [17]: 4 h; Activity [18]: Dose-dependent effect; Activity (Mus musculus [19]): Active; Drug uptake [20]: Active; Activity (Mus musculus [21]): Active; Activity (Mus musculus [22]): inactive; Cmax [23]: 0.017 µg/mL; Activity (Mus musculus [24]): Active; Activity (Mus musculus [25]): Active

Source: ChEMBL document CHEMBL4715799, “An N,N-Bis(benzimidazolylpicolinoyl)piperazine (BT-11): A Novel Lanthionine Synthetase C-Like 2-Based Therapeutic for Inflammatory Bowel Disease” (J Med Chem, 2016)
